What all share (experiment): aerobic spectrophotometric titration of flavin absorbance
Common to all, as to format: binding

Test [1] concerns the target T1, Class 2 dihydroorotate dehydrogenase (DHOD) from E. coli (Escherichia coli, UniProt P0A7E1, T178V).
T1 sequence (P0A7E1 1-336 T178V): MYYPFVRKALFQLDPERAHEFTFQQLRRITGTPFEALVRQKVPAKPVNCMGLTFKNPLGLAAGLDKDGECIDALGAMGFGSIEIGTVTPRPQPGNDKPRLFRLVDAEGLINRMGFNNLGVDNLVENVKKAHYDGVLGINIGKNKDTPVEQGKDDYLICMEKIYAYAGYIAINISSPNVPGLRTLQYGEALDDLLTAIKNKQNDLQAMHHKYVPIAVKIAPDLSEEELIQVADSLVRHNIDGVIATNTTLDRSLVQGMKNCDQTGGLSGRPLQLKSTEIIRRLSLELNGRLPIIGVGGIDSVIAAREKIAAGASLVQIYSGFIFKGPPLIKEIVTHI
In a few lines:
(§1)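 Enzymes (wild-type and mutants) expressed from the pAG-1 plasmid in E. coli SØ6645, purified, stored at −80 °C in 50% glycerol, and desalted into buffer before use. The oxidized enzyme in 0.1 M Tris-HCl, pH 8.5, 25 °C, was titrated aerobically with orotate in the same buffer. The flavin absorbance change (456→475 nm red-shift) vs orotate was fit to a binding equation using total enzyme and total ligand to give Kd.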

For test [2], the target named is T2, Class 2 dihydroorotate dehydrogenase (DHOD) from E. coli (Escherichia coli, UniProt P0A7E1, F115L/T178V).
T2 sequence (P0A7E1 1-336 F115L/T178V): T1 sequence (P0A7E1 1-336 T178V) with F115L
In a few lines:
as §1

Test [3] concerns the target T3, Class 2 dihydroorotate dehydrogenase (DHOD) from E. coli (Escherichia coli, UniProt P0A7E1, F115W).
T3 sequence (P0A7E1 1-336 F115W): T1 sequence (P0A7E1 1-336 T178V) with F115W, V178T
In a few lines: as §1

Test [4] concerns the target T4, Class 2 dihydroorotate dehydrogenase (DHOD) from E. coli (Escherichia coli, UniProt P0A7E1, F115A).
T4 sequence (P0A7E1 1-336 F115A): T1 sequence (P0A7E1 1-336 T178V) with F115A, V178T
In outline: as §1

The target of test [5] is T5, Class 2 dihydroorotate dehydrogenase (DHOD) from E. coli (Escherichia coli, UniProt P0A7E1, S175A).
T5 sequence (P0A7E1 1-336 S175A): T1 sequence (P0A7E1 1-336 T178V) with S175A, V178T
In outline:
as §1

Test [6] addresses T6, Class 2 dihydroorotate dehydrogenase (DHOD) from E. coli (Escherichia coli, UniProt P0A7E1, F115L).
T6 sequence (P0A7E1 1-336 F115L): T1 sequence (P0A7E1 1-336 T178V) with F115L, V178T
In outline:
as §1

In test [7] the target is T7, Class 2 dihydroorotate dehydrogenase (DHOD) from E. coli (Escherichia coli, UniProt P0A7E1, T178S).
T7 sequence (P0A7E1 1-336 T178S): T1 sequence (P0A7E1 1-336 T178V) with V178S
In outline: as §1

For test [8], the target named is T8, Class 2 dihydroorotate dehydrogenase (DHOD) from E. coli (Escherichia coli, UniProt P0A7E1, T178A).
T8 sequence (P0A7E1 1-336 T178A): T1 sequence (P0A7E1 1-336 T178V) with V178A
In outline:
as §1

Residue numbers refer to the chain shown, from its start.

The values that follow come from article PMC2780000 (Biochemistry, 2009).

`O=C(O)c1cc(=O)[nH]c(=O)[nH]1` [orotate]: the dissociation constant Kd turned out to be 0.56 ± 0.04 µM in test [1]; 4.6 ± 0.3 µM in test [2]; 8.1 ± 0.4 µM in test [3]; 3.8 ± 0.5 µM in test [4]; 9.9 ± 0.9 µM in test [5]; 3.7 ± 0.3 µM in test [6]. In addition, the Kd in test [7] was 1.1 ± 0.4 µM; in test [8], 6.1 ± 0.8 µM.

The Kd is a measure of binding affinity in units of concentration. High values mean weaker binding, low ones tighter binding.
